Experiments:
Rattus norvegicus [1] = test: Antiinflammatory activity against carrageenan induced albino Sprague-Dawley rat paw edema model assessed as paw edema at 10 mg/kg, po pretreated for 1 hr followed by carrageenan challenge and measured at 3 hrs post-carrageenan injection (reference value: 38.4%); type: functional
Rattus norvegicus [2] = test: Antiinflammatory activity against carrageenan-induced albino Sprague-Dawley rat paw edema model assessed as paw diameter at 10 mg/kg, po pretreated for 1 hr followed by carrageenan challenge and measured at 1 hr post-carrageenan injection (reference value: 4.51 +/- 0.09 mm); type: functional
[3] = Ulcerogenicity in albino rat assessed as gastric lesions at 10 mg/kg, po administered as single dose after 18 hrs of starvation challenge and measured after 4 hrs; type: toxicity, organism-based; details: in vivo
Procedure, shortened: (§1)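 Adult male albino rats fasted 18 h, then dosed orally at 10 mg/kg (saline control, reference drugs); six rats per group. Killed 4 h after treatment. Stomachs removed and examined macroscopically for hyperemia, single or multiple lesions, erosion, ulcer or perforation. Number of ulcers and occurrence of hyperemia recorded.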

Rattus norvegicus [4] = test: Antiinflammatory activity against carrageenan induced albino Sprague-Dawley rat paw edema model assessed as paw edema at 10 mg/kg, po pretreated for 1 hr followed by carrageenan challenge and measured at 1 hr post-carrageenan injection (reference value: 30.3%); type: functional
Rattus norvegicus [5] = test: Antiinflammatory activity against carrageenan induced albino Sprague-Dawley rat paw edema model assessed as paw diameter at 10 mg/kg, po pretreated for 1 hr followed by carrageenan challenge and measured at 4 hrs post-carrageenan injection (reference value: 4.88 +/- 0.1 mm); type: functional
[6] = Ulcerogenicity in albino rat assessed as severity of gastric lesions at 10 mg/kg, po administered as single dose after 18 hrs of starvation challenge and measured after 4 hrs; type: toxicity, organism-based; details: in vivo; procedure, shortened: as §1
Rattus norvegicus [7] = test: Antiinflammatory activity against carrageenan-induced albino Sprague-Dawley rat paw edema model assessed as paw edema at 10 mg/kg, po pretreated for 1 hr followed by carrageenan challenge and measured at 2 hrs post-carrageenan injection (reference value: 36.4%); type: functional
Rattus norvegicus [8] = test: Antiinflammatory activity against carrageenan induced albino Sprague-Dawley rat paw edema model assessed as paw diameter at 10 mg/kg, po pretreated for 1 hr followed by carrageenan challenge and measured at 2 hrs post-carrageenan injection (reference value: 4.72 +/- 0.08 mm); type: functional
[9] = target: Prostaglandin G/H synthase 1 (Homo sapiens, UniProt P23219); test: Inhibition of human COX1 assessed as reduction in PGF2alpha production using arachidonic acid as substrate preincubated with enzyme for 10 mins followed by substrate addition by ELISA; type: single protein
Sequence of Prostaglandin G/H synthase 1 (P23219 whole entry): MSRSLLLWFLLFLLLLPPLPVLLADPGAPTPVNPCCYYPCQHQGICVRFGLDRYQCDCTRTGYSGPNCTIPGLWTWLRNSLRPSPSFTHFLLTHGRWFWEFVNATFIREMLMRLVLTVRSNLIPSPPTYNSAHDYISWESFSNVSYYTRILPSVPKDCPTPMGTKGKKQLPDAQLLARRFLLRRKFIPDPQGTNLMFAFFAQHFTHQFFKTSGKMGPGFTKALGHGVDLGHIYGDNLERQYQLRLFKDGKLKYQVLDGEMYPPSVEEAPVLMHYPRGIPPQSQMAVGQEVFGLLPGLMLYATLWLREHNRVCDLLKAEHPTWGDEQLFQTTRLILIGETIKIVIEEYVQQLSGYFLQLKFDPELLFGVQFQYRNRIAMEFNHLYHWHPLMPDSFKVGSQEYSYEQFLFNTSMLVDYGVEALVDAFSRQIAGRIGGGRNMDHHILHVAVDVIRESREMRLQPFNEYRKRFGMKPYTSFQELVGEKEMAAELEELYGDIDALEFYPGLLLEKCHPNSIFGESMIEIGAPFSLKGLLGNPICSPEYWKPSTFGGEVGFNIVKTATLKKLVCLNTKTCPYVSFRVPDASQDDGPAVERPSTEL

Rattus norvegicus [10] = test: Antiinflammatory activity against carrageenan induced albino Sprague-Dawley rat paw edema model assessed as paw diameter at 10 mg/kg, po pretreated for 1 hr followed by carrageenan challenge and measured at 3 hrs post-carrageenan injection (reference value: 4.79 +/- 0.1 mm); type: functional
[11] = Ulcerogenicity in albino rat assessed as mild hyperemia without ulceration at 10 mg/kg, po administered as single dose after 18 hrs of starvation challenge and measured after 4 hrs; type: toxicity, organism-based; details: in vivo; procedure, shortened: as §1
Rattus norvegicus [12] = test: Antiinflammatory activity against carrageenan induced albino Sprague-Dawley rat paw edema model assessed as paw edema at 10 mg/kg, po pretreated for 1 hr followed by carrageenan challenge and measured at 4 hrs post-carrageenan injection (reference value: 41%); type: functional
Rattus norvegicus [13] = test: Antiinflammatory activity against carrageenan-induced albino Sprague-Dawley rat paw edema model assessed as paw diameter at 10 mg/kg, po pretreated for 1 hr followed by carrageenan challenge and measured immediately after carrageenan injection (reference value: 3.46 +/- 0.08 mm); type: functional

Compound	IC50 [9] [nM]	Activity (Rattus norvegicus [1]) [%]	Activity (Rattus norvegicus [2]) [mm]	UI [3]	Activity (Rattus norvegicus [4]) [%]	Activity (Rattus norvegicus [5]) [mm]	UI [6]	Activity (Rattus norvegicus [7]) [%]	Activity (Rattus norvegicus [8]) [mm]	Activity (Rattus norvegicus [10]) [mm]	Activity [11]	Activity (Rattus norvegicus [12]) [%]	Activity (Rattus norvegicus [13]) [mm]
COc1ccccc1/C=C/C1=NN(c2ccc(F)cc2)C(=O)CC1	540												
COc1ccccc1/C=C/c1ccc(=O)[nH]n1	530												
COc1ccccc1/C=C/c1ccc(=O)n(-c2ccc(F)cc2)n1	700	8	3.97	0	10.5	3.85	0	9.4	3.93	3.88		7.2	3.59
COc1ccccc1/C=C/c1ccc(=O)n(-c2ccccc2)n1	460												
COc1ccccc1/C=C/C1=NN(c2ccccc2)C(=O)CC1	390												
Cc1cccc(/C=C/c2ccc(=O)n(-c3ccc(F)cc3)n2)c1	240												
Cc1ccc(-c2cc(C(F)(F)F)nn2-c2ccc(S(N)(=O)=O)cc2)cc1 [CELECOXIB]		10	3.93	2.7	12.9	3.78	6.2	11.4	3.88	3.83		8.6	3.48
COc1ccc2c(c1)c(CC(=O)O)c(C)n2C(=O)c1ccc(Cl)cc1 [INDOMETHACIN]		9.4	3.92	8.3	12.3	3.73	12.4	10.3	3.85	3.81		8	3.49

Now from value to compound, other results behind:

IC50 [9] [nM]	Compound	Activity (Rattus norvegicus [1]) [%]	Activity (Rattus norvegicus [2]) [mm]	UI [3]	Activity (Rattus norvegicus [4]) [%]	Activity (Rattus norvegicus [5]) [mm]	UI [6]	Activity (Rattus norvegicus [7]) [%]	Activity (Rattus norvegicus [8]) [mm]	Activity (Rattus norvegicus [10]) [mm]	Activity [11]	Activity (Rattus norvegicus [12]) [%]	Activity (Rattus norvegicus [13]) [mm]
450	Cc1cccc(/C=C/C2=NNC(=O)CC2)c1	10.2	3.99	0.2	13.6	3.8	0.4	11.6	3.92	3.84	Toxic	8.2	3.51
370	Cc1cccc(/C=C/c2ccc(=O)[nH]n2)c1	8.1	3.96	0	11.5	3.82	0	8.7	3.86	3.84		7.6	3.55
270	COc1ccccc1/C=C/C1=NNC(=O)CC1												
750	O=C1CCC(/C=C/c2cccnc2)=NN1	7.9	3.92	0	11	3.78	0	9.3	3.86	3.81		7	3.53
210	Cc1cccc(/C=C/C2=NN(c3ccc(F)cc3)C(=O)CC2)c1												

— ChEMBL document CHEMBL4346673, “Synthesis and biological evaluation of pyridazinone derivatives as selective COX-2 inhibitors and potential anti-inflammatory agents” (Eur J Med Chem, 2019)
